Positions of bridges follow the written chain, without caps; N, C: chain ends. Non-standard residues stand in square brackets, D forms with d. Residues, ends and D or L forms follow the SMILES beside them. Nle = CCCC[C@H](N)C(=O)O
Assays:
[1] = Displacement of [3H]BK from bradykinin receptor in rat brain membranes at pH 6.8 after 2 hrs by liquid scintillation counting method; format: cell membranes, Membrane
Method in brief: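 Competitive binding of [3H]BK to rat brain membranes at pH 6.8. Non-specific binding was defined with 10 μM kallidin. IC50 values were obtained by nonlinear least-squares regression of data from at least two independent experiments run in duplicate, and were also reported as logarithmic values.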

[2] = Half life in rat plasma by RP-HPLC method; format: ADME, cell-free
Method in brief: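 Peptide incubated in rat plasma at 37 °C and sampled at 1, 2, 4 and 8 h. Quenched samples were analysed by RP-HPLC. Half-life was calculated as t1/2 = 0.693/b, where b is the slope of the linear fit.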

[3] = Displacement of [3H]DALKD from bradykinin receptor in rat brain membranes at pH 6.8 after 2 hrs by liquid scintillation counting method; format: cell membranes, Membrane

SMILES | IC50 [1] | pIC50 [1] | half-life [2] | IC50 [3] | pIC50 [3]
CC[C@H](C)[C@@H]1NC(=O)[C@H](CCCNC(=N)N)NC(=O)[C@H](CC(C)C)NC(=O)[C@H](Cc2ccccc2)NC(=O)CC[C@@H](C(=O)N[C@@H](CCCCN)C(=O)O)NC(=O)[C@H](CCCNC(=N)N)NC1=O (FLRIREK-OH; lactam N-6) | 191 nM | 6.72 | 5.5 h | – | –
CCCC[C@H](NC(=O)[C@H](CCCCN)NC(=O)[C@@H]1CCCN1C(=O)[C@H](CCCCN)NC(=O)[C@@H](N)CCCC)C(=O)N[C@@H](CCCCN)C(=O)O (H-[Nle]KPK[Nle]K-OH) | – | – | – | 78 nM | 7.11
CC[C@H](C)[C@@H]1NC(=O)[C@H](CCCNC(=N)N)NC(=O)[C@H](CC(C)C)NC(=O)[C@H](CCCCN)NC(=O)CC[C@@H](C(=O)N[C@@H](CCCCN)C(=O)O)NC(=O)[C@H](CCCNC(=N)N)NC1=O (KLRIREK-OH; lactam N-6) | 302 nM | 6.52 | – | – | –
CC[C@H](C)[C@@H]1NC(=O)[C@H](CCCNC(=N)N)NC(=O)[C@H](CC(C)C)NC(=O)CC[C@@H](C(=O)N[C@@H](CCCCN)C(=O)O)NC(=O)[C@H](CCCNC(=N)N)NC1=O (LRIREK-OH; lactam N-5) | 1510 nM | 5.82 | – | – | –
